Assay [1] deals with T1, RNA-directed RNA polymerase (Hepacivirus hominis, UniProt O39930). Briefly: Inhibitory concentration against RNA dependent RNA polymerase Nonstructural protein 5B of genotype 1a Hepatitis C virus. In a few lines:
(§1)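 A biochemical assay on NS5B polymerase enzyme gave the IC50 values, run separately for genotype 1a and 1b.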

Assay [2] has as its target T1, RNA-directed RNA polymerase. Briefly: Inhibitory concentration against RNA dependent RNA polymerase Nonstructural protein 5B of genotype 1b Hepatitis C virus. Summed up:
as §1

The target is the same in assay [3]. Briefly: Effective concentration against RNA dependent RNA polymerase Nonstructural protein 5B of genotype 1b Hepatitis C virus. In a few lines: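 Activity measured in an HCV replicon assay, with EC50 values derived from it.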

T1 sequence (O39930 whole entry): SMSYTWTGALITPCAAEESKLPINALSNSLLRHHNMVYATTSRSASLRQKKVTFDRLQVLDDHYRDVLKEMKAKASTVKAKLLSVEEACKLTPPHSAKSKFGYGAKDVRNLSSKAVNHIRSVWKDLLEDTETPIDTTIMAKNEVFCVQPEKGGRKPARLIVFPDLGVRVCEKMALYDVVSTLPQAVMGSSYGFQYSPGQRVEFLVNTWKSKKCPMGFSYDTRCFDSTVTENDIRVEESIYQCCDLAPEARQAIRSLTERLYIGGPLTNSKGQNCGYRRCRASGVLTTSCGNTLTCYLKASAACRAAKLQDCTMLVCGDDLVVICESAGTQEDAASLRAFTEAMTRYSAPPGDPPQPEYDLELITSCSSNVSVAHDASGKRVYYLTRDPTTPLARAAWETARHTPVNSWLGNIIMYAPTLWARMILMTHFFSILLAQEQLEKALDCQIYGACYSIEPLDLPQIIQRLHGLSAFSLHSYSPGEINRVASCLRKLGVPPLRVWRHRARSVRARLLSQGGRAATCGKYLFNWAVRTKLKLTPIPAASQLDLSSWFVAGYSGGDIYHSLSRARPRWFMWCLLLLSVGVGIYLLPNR

A word on the IC50: it is the concentration needed to halve the response being measured. High values mean weaker potency in that assay, low ones greater potency in that assay. On to `O=c1c(C2=Nc3ccccc3S(=O)(=O)N2)c(O)c2ccccc2n1NCC1CCCC1`, for which the 50% inhibitory concentration (IC50) is 747 nM in assay [1] and 150 nM in assay [2]. What is called EC50 is the concentration needed to bring the measured effect to its halfway point. Higher therefore signals a less potent agent. As to `CCCCNn1c(=O)c(C2=Nc3ccccc3S(=O)(=O)N2)c(O)c2ccccc21`, the IC50 in assay [1] was found to be 951 nM; in assay [2] it was 161 nM. This compound also had a concentration for a half-maximal effect (EC50) in assay [3] of 3480 nM. Consider `O=c1c(C2=Nc3ccccc3S(=O)(=O)N2)c(O)c2ccccc2n1NCc1ccoc1`, for which the results for the IC50 in assay [1] and in assay [2] were 1550 nM and 133 nM, respectively. As to `O=c1c(C2=Nc3ccccc3S(=O)(=O)N2)c(O)c2ccccc2n1NCc1cccs1`, the values for the 50% inhibitory concentration (IC50) in assay [1] and in assay [2] were 2330 nM and 125 nM, respectively.

As to `CCC(CC)Nn1c(=O)c(C2=NS(=O)(=O)c3ccccc3N2)c(O)c2ccccc21`, the IC50 in assay [1] was determined as 2460 nM; in assay [2] it was 120 nM. `O=c1c(C2=NS(=O)(=O)c3ccccc3N2)c(O)c2cccnc2n1Cc1ccccc1` returned an IC50 in assay [2] of 83 nM. Consider `CC(Nn1c(=O)c(C2=Nc3ccccc3S(=O)(=O)N2)c(O)c2ccccc21)c1ccccc1` (configuration not stated), for which the IC50 is 16500 nM in assay [1] and 1490 nM in assay [2]. As to `Cc1cccc(CNn2c(=O)c(C3=NS(=O)(=O)c4ccccc4N3)c(O)c3ccccc32)c1`, the values for the IC50 in assay [1] and in assay [2] were 8210 nM and 212 nM, respectively. Regarding `CCC(CC)n1c(=O)c(C2=NS(=O)(=O)c3ccccc3N2)c(O)c2cccnc21`, 13200 nM corresponded to half-maximal inhibition in assay [2] (IC50).

Regarding `O=c1c(C2=Nc3ccccc3S(=O)(=O)N2)c(O)c2ccccc2n1NCc1ccc(Br)cc1`, the figures for the half-inhibitory concentration (IC50) in assay [1] and in assay [2] were 10400 nM and 4690 nM, respectively. In the case of `O=c1c(C2=Nc3ccccc3S(=O)(=O)N2)c(O)c2ccccc2n1NCc1nccs1`, the results for the IC50 in assay [1] and in assay [2] were 35800 nM and 674 nM, respectively.

`CCC(CC)Cn1c(=O)c(C2=NS(=O)(=O)c3ccccc3N2)c(O)c2cccnc21` gave an IC50 in assay [2] of 58 nM. This counts as double-digit nanomolar. `CC(C)CNn1c(=O)c(C2=NS(=O)(=O)c3ccccc3N2)c(O)c2ccccc21`: the IC50 in assay [1] was determined as 941 nM; in assay [2] it was 101 nM. The compound also came in with an EC50 in assay [3] of 1350 nM. As to `Cc1ccsc1CNn1c(=O)c(C2=NS(=O)(=O)c3ccccc3N2)c(O)c2ccccc21`, the IC50 in assay [1] turned out to be 15000 nM; in assay [2] it was 1190 nM. As to `O=c1c(C2=Nc3ccccc3S(=O)(=O)N2)c(O)c2ccccc2n1NCC1CCCCC1`, the IC50 in assay [1] is 2530 nM; in assay [2], 150 nM. For `CC(C)(C)CCNn1c(=O)c(C2=NS(=O)(=O)c3ccccc3N2)c(O)c2ccccc21`, the concentration for half-maximal inhibition (IC50) in assay [1] is 411 nM; in assay [2] it was 135 nM. On the same counts, the results for `CCCC(Nn1c(=O)c(C2=NS(=O)(=O)c3ccccc3N2)c(O)c2ccccc21)C(C)C` (configuration not stated) are 6400 nM and 1130 nM. On the same counts, the results for `CCCC(CC)Nn1c(=O)c(C2=Nc3ccccc3S(=O)(=O)N2)c(O)c2ccccc21` (configuration not stated) are 1890 nM and 386 nM. With `O=c1c(C2=Nc3ccccc3S(=O)(=O)N2)c(O)c2ccccc2n1NCc1ccccc1`, the IC50 amounted to 5090 nM in assay [1] and 129 nM in assay [2]. The same compound registered an EC50 in assay [3] of 15700 nM.

With `CC(C)Nn1c(=O)c(C2=NS(=O)(=O)c3ccccc3N2)c(O)c2ccccc21`, the IC50 in assay [1] was determined as 6350 nM; in assay [2] it was 640 nM. As to `CC(C)CCn1c(=O)c(C2=NS(=O)(=O)c3ccccc3N2)c(O)c2cccnc21`, the midpoint of inhibition in assay [2], the IC50, lay at 69 nM. This counts as double-digit nanomolar.

For `Cc1ccccc1CNn1c(=O)c(C2=Nc3ccccc3S(=O)(=O)N2)c(O)c2ccccc21`, the figures for the IC50 in assay [1] and in assay [2] were 6120 nM and 481 nM, respectively. Turning to `O=c1c(C2=NS(=O)(=O)c3ccccc3N2)c(O)c2ccccc2n1NCC1CC1`, the IC50 in assay [1] turned out to be 285 nM; in assay [2], 145 nM. The same compound had an EC50 in assay [3] of 1050 nM.

On to `O=c1c(C2=Nc3ccccc3S(=O)(=O)N2)c(O)c2ccccc2n1NC1CCCCC1`, for which the IC50 in assay [1] is 356 nM; in assay [2], 60 nM. The compound also had an EC50 in assay [3] of 1270 nM. Consider `Cc1ccc(CNn2c(=O)c(C3=Nc4ccccc4S(=O)(=O)N3)c(O)c3ccccc32)cc1`, for which the IC50 in assay [1] and in assay [2] was greater than 5000 nM in each case. Regarding `O=c1c(C2=NS(=O)(=O)c3ccccc3N2)c(O)c2cccnc2n1C1CCCCC1`, in assay [2], half-maximal inhibition (IC50) was put at 50000 nM. For `CC(C)COn1c(=O)c(C2=Nc3ccccc3S(=O)(=O)N2)c(O)c2cccnc21`, in assay [2], half-maximal inhibition (IC50) was put at 20500 nM.

In turn, `O=c1c(C2=NS(=O)(=O)c3ccccc3N2)c(O)c2cccnc2n1OCc1ccccc1` came in with an IC50 in assay [2] of 58000 nM. As to `O=c1c(C2=Nc3ccccc3S(=O)(=O)N2)c(O)c2ccccc2n1NCc1cccnc1`, the IC50 was greater than 5000 nM in assay [1] and 221 nM in assay [2]. For the compound `O=c1c(C2=NS(=O)(=O)c3ccccc3N2)c(O)c2ccccc2n1NCc1ccco1`, the IC50 in assay [1] is 3260 nM; in assay [2] it was 305 nM.

Take `O=c1c(C2=Nc3ccccc3S(=O)(=O)N2)c(O)c2ccccc2n1NCC1CCC1`: the IC50 in assay [1] was 278 nM; in assay [2] it was 108 nM. Further, the 50% effective concentration (EC50) in assay [3] worked out at 103 nM.

As for `CCCCCNn1c(=O)c(C2=NS(=O)(=O)c3ccccc3N2)c(O)c2ccccc21`, in assay [1], the IC50 was found to be 928 nM.

In the case of `O=c1c(C2=Nc3ccccc3S(=O)(=O)N2)c(O)c2ccccc2n1NCc1ccccc1Br`, the IC50 in assay [1] stood at 6720 nM; in assay [2], 469 nM.

As for `O=c1c(C2=NS(=O)(=O)c3ccccc3N2)c(O)c2ccccc2n1NC1CCOCC1`, the IC50 was 4630 nM in assay [1] and 439 nM in assay [2].

For `CC(C)CCNn1c(=O)c(C2=Nc3ccccc3S(=O)(=O)N2)c(O)c2ccccc21`, the figures for the IC50 in assay [1] and in assay [2] were 629 nM and 134 nM, respectively.

`CCCC(CCC)Nn1c(=O)c(C2=Nc3ccccc3S(=O)(=O)N2)c(O)c2ccccc21`: the results for the IC50 in assay [1] and in assay [2] were 2240 nM and 1800 nM, respectively. As to `O=c1c(C2=NS(=O)(=O)c3ccccc3N2)c(O)c2ccccc2n1NCc1cccc(Br)c1`, the values for the IC50 in assay [1] and in assay [2] were 1040 nM and 75 nM, respectively. Compound `O=c1c(C2=NS(=O)(=O)c3ccccc3N2)c(O)c2cccnc2n1CC1CCCCC1` displayed an IC50 in assay [2] of 93 nM. This lies in the double-digit nanomolar range. In assay [2], `CC(c1ccccc1)n1c(=O)c(C2=NS(=O)(=O)c3ccccc3N2)c(O)c2cccnc21` (configuration not stated) registered an IC50 of 4630 nM. Compared with the last compound, the IC50 is about 50-fold higher. For `O=c1c(C2=NS(=O)(=O)c3ccccc3N2)c(O)c2ccccc2n1NCc1ccc(Cl)s1`, the values for the IC50 in assay [1] and in assay [2] were 4780 nM and 1450 nM, respectively. Compound `O=c1c(C2=NS(=O)(=O)c3ccccc3N2)c(O)c2cccnc2n1CCc1ccccc1` yielded an IC50 in assay [2] of 1490 nM.

The record behind these values is ChEMBL document CHEMBL1142034, “Inhibitors of HCV NS5B polymerase: synthesis and structure-activity relationships of N-1-heteroalkyl-4-hydroxyquinolon-3-yl-benzothiadiazines” (Bioorg Med Chem Lett, 2005).
